Values after ≈ are worked out from the molar mass of the structure shown. Active and inactive are the calls of the source. No cut-off for these calls is given here.
Assays:
Mycobacterium kansasii [1] = experiment: Antimycobacterial activity against Mycobacterium kansasii My 235/80 after 7 days; assay type: functional; conditions: My 235/80, 168 h
Summary of the method: (§1)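 Micromethod MIC in Šula's semisynthetic medium at 37 °C. Compounds added in DMSO at 1000 down to 0.032 µmol/L. Isoniazid standard in sterile water at 0.5–250 µmol/L. Inocula: H37Rv 10^3, M. avium 10^5, M. kansasii 10^4. Read at 14 and 21 d, plus 7 d for M. kansasii.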

[2] = test system: Staphylococcus epidermidis; experiment: Antibacterial activity against Staphylococcus epidermidis H 6966/08 after 24 hrs by broth microdilution method; assay type: functional; conditions: H 6966/08, 24 h
Summary of the method: (§2)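 Broth microdilution in Mueller–Hinton broth, compounds dissolved in DMSO, tested over a dilution series from 500 downward. MIC taken as ≥95% growth reduction (IC95) versus drug-free control. Benzylpenicillin comparator. Readings at 24 and 48 h.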

Trichosporon asahii [3] = experiment: Antifungal activity against Trichosporon asahii 1188 after 24 hrs by broth microdilution method; assay type: functional; conditions: Trichosporon asahii, 1188, 24 h
Summary of the method: (§3)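 Broth microdilution in RPMI 1640 with glutamine, fluconazole as reference. For yeasts, MIC is ≥80% growth reduction (IC80) versus control. For filamentous fungi, the value is expressed as IC50. Readings at 24 and 48 h.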

Staphylococcus aureus [4] = experiment: Antibacterial activity against Staphylococcus aureus CCM 4516/08 after 48 hrs by broth microdilution method; assay type: functional; conditions: CCM 4516/08, 48 h; summary of the method: as §2
Nakaseomyces glabratus = experiment: Antifungal activity against Candida glabrata 20/I at 500 micromol/L after 24 to 48 hrs by broth microdilution method; assay type: functional, organism-based; summary of the method: as §3
[5] = test system: Mycobacterium tuberculosis; experiment: Antimycobacterial activity against Mycobacterium tuberculosis H37Rv My 331/88 after 14 days; assay type: functional; conditions: H37Rv My 331/88, 336 h; summary of the method: as §1
Aspergillus fumigatus [6] = experiment: Antifungal activity against Aspergillus fumigatus 231 after 24 hrs by broth microdilution method; assay type: functional; conditions: Aspergillus fumigatus, 231, 24 h; summary of the method: as §3
Klebsiella pneumoniae [7] = experiment: Antibacterial activity against ESBL-positive Klebsiella pneumoniae J 14368/08 at 500 micromol/L after 24 to 48 hrs by broth microdilution method; assay type: functional, organism-based; summary of the method: as §2
Mycobacterium kansasii [8] = experiment: Antimycobacterial activity against Mycobacterium kansasii 6509/96 after 7 days; assay type: functional; conditions: 6509/96, 168 h; summary of the method: as §1
[9] = test system: Trichophyton mentagrophytes; experiment: Antifungal activity against Trichophyton mentagrophytes 445 after 120 hrs by broth microdilution method; assay type: functional; conditions: Trichophyton mentagrophytes, 445, 120 h
Summary of the method: (§4)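 Filamentous dermatophyte tested by broth microdilution in RPMI 1640 with glutamine, fluconazole as reference. Value expressed as IC50 relative to growth control. Read at 72 and 120 h.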

Mycobacterium kansasii [10] = experiment: Antimycobacterial activity against Mycobacterium kansasii 6509/96 after 14 days; assay type: functional; conditions: 6509/96, 336 h; summary of the method: as §1
Lichtheimia corymbifera [11] = experiment: Antifungal activity against Absidia corymbifera 272 after 24 hrs by broth microdilution method; assay type: functional; conditions: Lichtheimia corymbifera, 272, 24 h; summary of the method: as §3
Escherichia coli = experiment: Antibacterial activity against Escherichia coli CCM 4517 at 500 micromol/L after 24 to 48 hrs by broth microdilution method; assay type: functional, organism-based; summary of the method: as §2
Klebsiella pneumoniae [12] = experiment: Antibacterial activity against Klebsiella pneumoniae D 11750/08 at 500 micromol/L after 24 to 48 hrs by broth microdilution method; assay type: functional, organism-based; summary of the method: as §2
Pichia kudriavzevii [13] = experiment: Antifungal activity against Candida krusei E28 after 24 hrs by broth microdilution method; assay type: functional; conditions: E28, 24 h; summary of the method: as §3
Enterococcus sp. = experiment: Antibacterial activity against Enterococcus sp. J 14365/08 at 500 micromol/L after 24 to 48 hrs by broth microdilution method; assay type: functional, organism-based; summary of the method: as §2
[14] = test system: Mycobacterium tuberculosis; experiment: Antimycobacterial activity against Mycobacterium tuberculosis H37Rv My 331/88 after 21 days; assay type: functional; conditions: H37Rv My 331/88, 504 h; summary of the method: as §1
Mycobacterium kansasii [15] = experiment: Antimycobacterial activity against Mycobacterium kansasii 6509/96 after 21 days; assay type: functional; conditions: 6509/96, 504 h; summary of the method: as §1
Candida albicans [16] = experiment: Antifungal activity against Candida albicans ATCC 44859 after 48 hrs by broth microdilution method; assay type: functional; conditions: ATCC 44859, 48 h; summary of the method: as §3
Aspergillus fumigatus [17] = experiment: Antifungal activity against Aspergillus fumigatus 231 after 48 hrs by broth microdilution method; assay type: functional; conditions: Aspergillus fumigatus, 231, 48 h; summary of the method: as §3
HepG2 = experiment: Cytotoxicity against human HepG2 cells after 24 hrs by CellTiter assay; assay type: cell-based; conditions: HepG2, 24 h
Summary of the method: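 HepG2 cells (passage 27–33) in MEM with 10% FBS, L-glutamine and NEAA, seeded at 1×10^4 per well. Treated next day with compounds at 0.1–100 µM (or 0.1–25 µmol/L), triplicates, <1% DMSO, for 24 h at 37 °C, 5% CO2. MTS reagent added for 2 h, absorbance read at 490 nm. IC50 taken against untreated (100%) and 10% DMSO (0%) controls.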

Mycobacterium kansasii [18] = experiment: Antimycobacterial activity against Mycobacterium kansasii My 235/80 after 21 days; assay type: functional; conditions: My 235/80, 504 h; summary of the method: as §1
Mycobacterium avium [19] = experiment: Antimycobacterial activity against isoniazid, rifampicin, ethambutol and ofloxacin-resistant Mycobacterium avium My 330/88 after 21 days; assay type: functional; conditions: My 330/88, 504 h; summary of the method: as §1
Candida tropicalis = experiment: Antifungal activity against Candida tropicalis 156 at 500 micromol/L after 24 to 48 hrs by broth microdilution method; assay type: functional, organism-based; summary of the method: as §3
Staphylococcus aureus [20] = experiment: Antibacterial activity against methicillin-resistant Staphylococcus aureus H 5996/08 after 24 hrs by broth microdilution method; assay type: functional; conditions: H 5996/08, 24 h; summary of the method: as §2
[21] = test system: Trichophyton mentagrophytes; experiment: Antifungal activity against Trichophyton mentagrophytes 445 after 72 hrs by broth microdilution method; assay type: functional; conditions: Trichophyton mentagrophytes, 445, 72 h; summary of the method: as §4
Trichosporon asahii [22] = experiment: Antifungal activity against Trichosporon asahii 1188 after 48 hrs by broth microdilution method; assay type: functional; conditions: Trichosporon asahii, 1188, 48 h; summary of the method: as §3
Pseudomonas aeruginosa = experiment: Antibacterial activity against Pseudomonas aeruginosa CCM 1961 at 500 micromol/L after 24 to 48 hrs by broth microdilution method; assay type: functional, organism-based; summary of the method: as §2
Candida albicans [23] = experiment: Antifungal activity against Candida albicans ATCC 44859 after 24 hrs by broth microdilution method; assay type: functional; conditions: ATCC 44859, 24 h; summary of the method: as §3
Staphylococcus aureus [24] = experiment: Antibacterial activity against Staphylococcus aureus CCM 4516/08 after 24 hrs by broth microdilution method; assay type: functional; conditions: CCM 4516/08, 24 h; summary of the method: as §2
Mycobacterium kansasii [25] = experiment: Antimycobacterial activity against Mycobacterium kansasii My 235/80 after 14 days; assay type: functional; conditions: My 235/80, 336 h; summary of the method: as §1
Staphylococcus aureus [26] = experiment: Antibacterial activity against methicillin-resistant Staphylococcus aureus H 5996/08 after 48 hrs by broth microdilution method; assay type: functional; conditions: H 5996/08, 48 h; summary of the method: as §2
Pichia kudriavzevii [27] = experiment: Antifungal activity against Candida krusei E28 after 48 hrs by broth microdilution method; assay type: functional; conditions: E28, 48 h; summary of the method: as §3
Mycobacterium avium [28] = experiment: Antimycobacterial activity against isoniazid, rifampicin, ethambutol and ofloxacin-resistant Mycobacterium avium My 330/88 after 14 days; assay type: functional; conditions: My 330/88, 336 h; summary of the method: as §1
Lichtheimia corymbifera [29] = experiment: Antifungal activity against Absidia corymbifera 272 after 48 hrs by broth microdilution method; assay type: functional; conditions: Lichtheimia corymbifera, 272, 48 h; summary of the method: as §3
[30] = test system: Staphylococcus epidermidis; experiment: Antibacterial activity against Staphylococcus epidermidis H 6966/08 after 48 hrs by broth microdilution method; assay type: functional; conditions: H 6966/08, 48 h; summary of the method: as §2

Row | Structure (SMILES) | MIC (Mycobacterium kansasii [1]) [µM] | MIC95 [2] [µM] | MIC80 (Trichosporon asahii [3]) [µM] | MIC95 (Staphylococcus aureus [4]) [µM] | Activity (Nakaseomyces glabratus) | MIC [5] [µM] | MIC50 (Aspergillus fumigatus [6]) [µM] | Activity (Klebsiella pneumoniae [7]) | MIC (Mycobacterium kansasii [8]) [µM] | MIC50 [9] [µM] | MIC (Mycobacterium kansasii [10]) [µM] | MIC50 (Lichtheimia corymbifera [11]) [µM] | Activity (Escherichia coli) | Activity (Klebsiella pneumoniae [12]) | MIC80 (Pichia kudriavzevii [13]) [µM] | Activity (Enterococcus sp.) | MIC [14] [µM] | MIC (Mycobacterium kansasii [15]) [µM] | MIC80 (Candida albicans [16]) [µM] | MIC50 (Aspergillus fumigatus [17]) [µM] | also measured
1 | CCOP(=O)(OCC)Oc1cc(Cl)ccc1C(=O)Nc1ccc(Cl)c(Cl)c1 | 2 (≈ 0.905 µg/mL) | 250 (≈ 113 µg/mL) | > 500 | > 500 | inactive | 4 (≈ 1.81 µg/mL) | > 500 | inactive | 4 (≈ 1.81 µg/mL) | 7.81 (≈ 3.54 µg/mL) | 4 (≈ 1.81 µg/mL) | > 500 | inactive | inactive | > 500 | inactive | 4 (≈ 1.81 µg/mL) | 4 (≈ 1.81 µg/mL) | > 500 | > 500 | IC50 (HepG2): 1.92 µM; MIC (Mycobacterium kansasii [18]): 4 µM (≈ 1.81 µg/mL); MIC (Mycobacterium avium [19]): 16 µM (≈ 7.24 µg/mL); Activity (Candida tropicalis): inactive; MIC95 (Staphylococcus aureus [20]): 500 µM (≈ 226 µg/mL); MIC50 [21]: 7.81 µM (≈ 3.54 µg/mL); MIC80 (Trichosporon asahii [22]): > 500 µM; Activity (Pseudomonas aeruginosa): inactive; MIC80 (Candida albicans [23]): > 500 µM; MIC95 (Staphylococcus aureus [24]): 500 µM (≈ 226 µg/mL); MIC (Mycobacterium kansasii [25]): 4 µM (≈ 1.81 µg/mL); MIC95 (Staphylococcus aureus [26]): > 500 µM; MIC80 (Pichia kudriavzevii [27]): > 500 µM; MIC (Mycobacterium avium [28]): 16 µM (≈ 7.24 µg/mL); MIC50 (Lichtheimia corymbifera [29]): > 500 µM; MIC95 [30]: > 500 µM
2 | CCOP(=O)(OCC)Oc1cc(Cl)ccc1C(=O)Nc1ccc(Cl)cc1 | 4 (≈ 1.67 µg/mL) | 250 (≈ 105 µg/mL) | > 500 | 250 (≈ 105 µg/mL) | inactive | 4 (≈ 1.67 µg/mL) | > 500 | inactive | 4 (≈ 1.67 µg/mL) | 500 (≈ 209 µg/mL) | 8 (≈ 3.35 µg/mL) | > 500 | inactive | inactive | > 500 | inactive | 4 (≈ 1.67 µg/mL) | 8 (≈ 3.35 µg/mL) | > 500 | > 500 | IC50 (HepG2): 5.6 µM; MIC (Mycobacterium kansasii [18]): 8 µM (≈ 3.35 µg/mL); MIC (Mycobacterium avium [19]): 8 µM (≈ 3.35 µg/mL); Activity (Candida tropicalis): inactive; MIC95 (Staphylococcus aureus [20]): 500 µM (≈ 209 µg/mL); MIC50 [21]: 500 µM (≈ 209 µg/mL); MIC80 (Trichosporon asahii [22]): > 500 µM; Activity (Pseudomonas aeruginosa): inactive; MIC80 (Candida albicans [23]): > 500 µM; MIC95 (Staphylococcus aureus [24]): 125 µM (≈ 52.3 µg/mL); MIC (Mycobacterium kansasii [25]): 4 µM (≈ 1.67 µg/mL); MIC95 (Staphylococcus aureus [26]): > 500 µM; MIC80 (Pichia kudriavzevii [27]): > 500 µM; MIC (Mycobacterium avium [28]): 8 µM (≈ 3.35 µg/mL); MIC50 (Lichtheimia corymbifera [29]): > 500 µM; MIC95 [30]: 500 µM (≈ 209 µg/mL)

From ChEMBL document CHEMBL3102784, “Salicylanilide diethyl phosphates: synthesis, antimicrobial activity and cytotoxicity” (Bioorg Med Chem, 2014)
